Measurements taken from paper PMC3438513 (Cancer research, 2012).
Where “and” joins values, the source holds several entries; their conditions need not be identical. Identical values can stand only once. Like-named read-outs stand apart in the source and are kept apart here.

Experiments:
human CD1d = human CD1d (Homo sapiens, UniProt P15813); assay type: binding
Method in brief: (§1)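 Plates coated with goat anti-mouse IgG Fc-gamma antibody, then washed three times with PBS/Tween. Added human or mouse CD1d-Ig dimer (5 μg/mL) mixed with competitor lipid and 18:1 biotinyl-PE (2 μg/mL) in PBS. Bound biotinyl-PE detected with HRP-avidin. Biotinyl-PE Kd obtained by titration without competitor, fitted to Y = (Bmax*X)/(Kd + X). Competitor constants derived by curve fitting.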

mouse CD1d = molecular target: T1, mouse CD1d (Mus musculus, UniProt P11609); assay type: binding; conditions: competitor of Biotinyl PE (2 μg/mL), CD1d dimer
T1 sequence (P11609 22-305 limits assumed): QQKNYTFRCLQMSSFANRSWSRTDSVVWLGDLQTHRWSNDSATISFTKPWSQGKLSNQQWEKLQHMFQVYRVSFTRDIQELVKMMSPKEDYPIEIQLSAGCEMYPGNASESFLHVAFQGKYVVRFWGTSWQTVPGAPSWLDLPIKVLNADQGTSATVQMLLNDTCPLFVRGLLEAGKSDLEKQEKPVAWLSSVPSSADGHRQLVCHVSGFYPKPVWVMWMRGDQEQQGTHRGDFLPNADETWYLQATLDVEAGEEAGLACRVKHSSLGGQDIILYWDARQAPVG
T1 sequence (P01887 21-119 partner): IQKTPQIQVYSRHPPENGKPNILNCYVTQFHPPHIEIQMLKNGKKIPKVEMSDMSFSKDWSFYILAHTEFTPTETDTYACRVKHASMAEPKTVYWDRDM
Method in brief: as §1

[1] = tested on: α-GalCer-induced NKT cell activation; assay: In vivo α-GalCer-induced serum cytokine production; parameters: species or system C57BL/6 mice; conditions: 1 μg α-GalCer intravenously
Method in brief: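 C57BL/6 mice, 6–8 weeks old, kept pathogen-free. Given α-GalCer 1 μg intravenously, with or without the test ganglioside at several concentrations. Serum taken at 2, 6, 12, 24, 48 and 72 h. IFN-γ measured by sandwich ELISA on two dilutions of pooled sera, reported as mean ± SD.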

NKT cells = assay: Staining of NKT cells with lipid-loaded CD1d-Ig dimers; assay type: cell-based; conditions: human and mouse CD1d-Ig dimers loaded overnight
Method in brief: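 Human or mouse CD1d-mouse IgG dimer (1 μg) loaded overnight at 37°C with 1.4 μg lipid or ascites in 50 μL PBS. Used to stain 2 × 10^5 NKT cells on ice for 30 min. Cells washed twice in PBS/5% FBS, then stained with PE rat anti-mouse IgG1 (A85-1) on ice for 30 min; anti-human CD3ε-APC added for human cells. Analysed by flow cytometry.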

[2] = tested on: CD1d-mediated activation of NKT cells (hybridomas DN32.D3, N38-3C3, N37-1A12); assay type: cell-based, mouse; conditions: 4 h
Method in brief: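 APCs were L cells stably transfected with WT cd1d1 cDNA. Treated with test ganglioside at increasing concentrations for 4 h at 37°C, washed extensively with PBS, then cocultured with hybridomas DN32.D3, N37-1A12 and N38-3C3 for 20–24 h at 37°C. IL-2 measured by sandwich ELISA. Triplicates, mean ± SEM; experiment repeated three times.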

canonical NKT cell = conditions: high concentrations; ref [9], [24]; cited from earlier work

CCCCCCCC/C=C\CCCCCCCC(=O)OC[C@H](COP(=O)(O)OCCNC(=O)CCCCCN)OC(=O)CCCCCCC/C=C\CCCCCCCC [18:1 PE lipid, 1,2-Dioleoyl-sn-Glycero-3-Phosphoethanolamine-N-(hexanoylamine)]
IC50 (human CD1d; read-out: IC50 in hCD1d, competitor of Biotinyl PE (2 μg/mL), CD1d dimer): 0.882 ± 0.125 µM
IC50 (mouse CD1d; read-out: IC50 in mCD1d): 0.843 ± 0.181 µM

CCCCCCCCCCCCCCCCCCCCCCCCCC(=O)N[C@@H](CO[C@H]1O[C@H](CO)[C@H](O)[C@H](O)[C@H]1O)[C@H](O)[C@H](O)CCCCCCCCCCCCCC [α-GalCer, α-galactosylceramide]
time at which serum IFN-γ production was detectable [1]: 2 h
time of peak serum IFN-γ production [1]: 24 h
time of return of serum IFN-γ to baseline [1]: ≤ 48 h
binding of lipid-loaded CD1d-Ig dimers to NKT cells (NKT cells): bound to NKT cells
IC50 (human CD1d): 0.084 ± 0.01 µM
IC50 (mouse CD1d; IC50 in mCD1d): 0.095 µM and 0.0951 µM

GT1b
inhibition of CD1d-mediated activation of NKT cells ([2]; increasing doses of purified ganglioside, IL-2 (Fig 3A-C)): Only GD3 inhibited

gangliotriaosylceramide [Gg3Cer]
reduction in NKT cell activation ([2]; gangliosides 5μg/ml, IL-2 (Fig 3D)): only incubation with GD3 resulted in a significant reduction
inhibition of canonical NKT cell activation (canonical NKT cell): inhibit canonical NKT cell activation when used at high concentrations
